The record followed here is ChEMBL document CHEMBL1142895, “Discovery of a new insecticide lead by optimizing a target-diverse scaffold: tetrazolinone derivatives” (2007).

The source made the active and inactive calls. No cut-off for these calls is given here.

In assay [1] the test system is Triticum aestivum. Kind of assay: Inhibition of stem growth of Triticum aestivum at 100 mg/L. It counts as functional. An outline of the steps:
(§1)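 Seeds of each species were grown in Petri dishes with 10 seeds per dish, at 28 °C, 70–80% RH, 16:8 h light:dark photoperiod and 3000 lx light for 5 days. Root and stem lengths were measured for the 10 seeds and averaged. Each test and its controls were run in three replicates, and the data were given probit analysis.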

The subject of assay [2] is Triticum aestivum. As to the kind of experiment: Inhibition of root growth of Triticum aestivum at 100 mg/L. It counts as functional. An outline of the steps: as §1
Assay [3] relates to Echinochloa crus-galli. As to the kind of experiment: Inhibition of stem growth of Echinochloa crus-galli at 100 mg/L. It is filed as functional. An outline of the steps: as §1
For assay [4], the system named is Echinochloa crus-galli. As to the kind of experiment: Inhibition of root growth of Echinochloa crus-galli at 100 mg/L. It is filed as functional. The gist of the method: as §1
For assay [5], the system named is Sorghum bicolor. As to the kind of experiment: Inhibition of stem growth of Sorghum bicolor at 100 mg/L. It is filed as functional. An outline of the steps: as §1
For assay [6], the system named is Sorghum bicolor. Kind of assay: Inhibition of root growth of Sorghum bicolor at 100 mg/L. It is filed as functional. An outline of the steps:
as §1

Assay [7] has as its system Brassica rapa subsp. oleifera. As to the kind of experiment: Inhibition of stem growth of Brassica campestris at 100 mg/L. It counts as functional. An outline of the steps:
as §1

Assay [8] has as its system Brassica rapa subsp. oleifera. Kind of assay: Inhibition of root growth of Brassica campestris at 100 mg/L. It is filed as functional. The gist of the method: as §1
The subject of assay [9] is Radish. As to the kind of experiment: Inhibition of stem growth of Raphanus sativus at 100 mg/L. It counts as functional. An outline of the steps:
as §1

Assay [10] has as its system Radish. As to the kind of experiment: Inhibition of root growth of Raphanus sativus at 100 mg/L. It counts as functional. The gist of the method:
as §1

Assay [11] has as its system Cucumis sativus. As to the kind of experiment: Inhibition of stem growth of Cucumis sativus at 100 mg/L. It counts as functional. The gist of the method:
as §1

Assay [12] concerns Cucumis sativus. As to the kind of experiment: Inhibition of root growth of Cucumis sativus at 100 mg/L. It counts as functional. An outline of the steps: as §1
A further assay deals with Aphis. As to the kind of experiment: Insecticidal activity against Aphis medicagini at 250 mg/L. It is filed as functional. An outline of the steps:
(§2)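 Groups of 10 of each species were placed in glass Petri dishes and sprayed with test solution using a Potter sprayer. After air-drying, they were held under normal rearing conditions. Mortality at 72 h was taken from the number and size of live larvae relative to untreated controls.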

The test system of assay [13] is Triticum aestivum. Kind of assay: Herbicidal activity against Triticum aestivum at 450 g ai/ha in greenhouse in vivo test. It counts as functional, organism-based.
Assay [14] has as its system Echinochloa crus-galli. Kind of assay: Herbicidal activity against Echinochloa crus-galli at 450 g ai/ha in greenhouse in vivo test. It is filed as functional, organism-based.
Assay [15] concerns Sorghum bicolor. Kind of assay: Herbicidal activity against Sorghum bicolor at 450 g ai/ha in greenhouse in vivo test. It counts as functional, organism-based.
Assay [16] relates to Brassica rapa subsp. oleifera. Kind of assay: Herbicidal activity against Brassica campestris at 450 g ai/ha in greenhouse in vivo test. It is filed as functional, organism-based.
Assay [17] concerns Cucumis sativus. Kind of assay: Herbicidal activity against Cucumis sativus at 450 g ai/ha in greenhouse in vivo test. It is filed as functional, organism-based.
Another assay relates to Tetranychus cinnabarinus. Kind of assay: Insecticidal activity against Tetranychus cinnabarinus at 250 mg/L. It is filed as functional. The gist of the method: as §2
Assay [18] relates to Radish. Kind of assay: Herbicidal activity against Raphanus sativus at 450 g ai/ha in greenhouse in vivo test. It counts as functional, organism-based.

As usually defined, the inhibition is the share of the control response that was lost under treatment. A higher inhibition goes with a strong effect. Consider `C=CCn1nnn(-c2ccccc2Cl)c1=O`, for which the inhibition at 100 µg/mL in the assay with Triticum aestivum [1] is 50%; in the assay on Triticum aestivum [2] it was 50%; in the assay on Echinochloa crus-galli [3], 0%; in the assay on Echinochloa crus-galli [4] it was 0%; with Sorghum bicolor [5], 0%; in the assay on Sorghum bicolor [6], 0%. Besides, the inhibition at 100 µg/mL in assay [7] was 60%; in assay [8], 0%; in the assay on Radish [9], 0%; with Radish [10] it was 0%; in the assay with Cucumis sativus [11], 60%; in the assay with Cucumis sativus [12], 0%. In addition, the Activity with Aphis worked out at 1.7%; in the assay with Tetranychus cinnabarinus, 98.6%. Moreover, the outcome (with Triticum aestivum [13]; in the assay on Echinochloa crus-galli [14]; with Sorghum bicolor [15]; in [16]; in the assay on Cucumis sativus [17]) was inactive.

Regarding `Cc1ccccc1Cn1nnn(-c2ccc(Cl)cc2)c1=O`, the inhibition at 100 µg/mL in the assay on Triticum aestivum [1] came to 30%; in the assay on Triticum aestivum [2], 0%; in the assay on Echinochloa crus-galli [3], 0%; in the assay with Echinochloa crus-galli [4] it was 0%; with Sorghum bicolor [5], 0%; with Sorghum bicolor [6], 0%. Besides, the inhibition at 100 µg/mL (in [7]; in assay [8]; with Radish [9]; with Radish [10]; in the assay on Cucumis sativus [11]; in the assay with Cucumis sativus [12]) was 0% each time. In addition, the figures for the Activity with Aphis and in the assay with Tetranychus cinnabarinus were 21.7% and 2.9%, respectively. In addition, the outcome (with Triticum aestivum [13]; in the assay on Echinochloa crus-galli [14]; with Sorghum bicolor [15]; in assay [16]; in the assay on Radish [18]; in the assay with Cucumis sativus [17]) was inactive.

As for `COc1cc(-n2nnn(C)c2=O)c(Cl)cc1Cl`, the inhibition at 100 µg/mL in the assay with Triticum aestivum [1] was 50%; with Triticum aestivum [2] it was 70%; in the assay on Echinochloa crus-galli [3] it was 30%; in the assay on Echinochloa crus-galli [4] it was 30%; in the assay with Sorghum bicolor [5], 30%; in the assay with Sorghum bicolor [6], 70%. Also, the inhibition at 100 µg/mL in assay [7] amounted to 0%; in assay [8], 0%; in the assay with Radish [9] it was 0%; in the assay on Radish [10], 0%; in the assay on Cucumis sativus [11], 60%; with Cucumis sativus [12], 60%. Also, the Activity with Aphis came to 0%; in the assay with Tetranychus cinnabarinus, 100%. Besides, the result (with Triticum aestivum [13]; in the assay with Echinochloa crus-galli [14]; in the assay on Sorghum bicolor [15]; in [16]; in the assay on Radish [18]; in the assay on Cucumis sativus [17]) was inactive.

Regarding `CCOC(=O)Cn1nnn(-c2ccc(Cl)cc2)c1=O`, the inhibition at 100 µg/mL in the assay on Triticum aestivum [1] came out at 30%; in the assay with Triticum aestivum [2], 30%; in the assay on Echinochloa crus-galli [3], 0%; with Echinochloa crus-galli [4] it was 0%; with Sorghum bicolor [5] it was 20%; in the assay with Sorghum bicolor [6], 20%. Moreover, the inhibition at 100 µg/mL stood at 70% in [7]; 85% in assay [8]; 40% in the assay with Radish [9]; 80% in the assay with Radish [10]; 0% in the assay on Cucumis sativus [11]; 0% in the assay on Cucumis sativus [12]. Besides, the Activity with Aphis came out at 8.3%; in the assay with Tetranychus cinnabarinus, 0%. In addition, the outcome (in the assay on Triticum aestivum [13]; in the assay with Echinochloa crus-galli [14]; in the assay with Sorghum bicolor [15]; in [16]; with Radish [18]; in the assay on Cucumis sativus [17]) was inactive.

Turning to `O=c1n(Cc2nnc(SCc3cccc(F)c3)s2)nnn1-c1ccc(Cl)cc1`, the inhibition at 100 µg/mL in the assay with Triticum aestivum [1] was determined as 70%; with Triticum aestivum [2], 40%; in the assay on Echinochloa crus-galli [3], 70%; in the assay with Echinochloa crus-galli [4] it was 50%; with Sorghum bicolor [5] it was 40%; with Sorghum bicolor [6], 40%. For the same compound, the inhibition at 100 µg/mL in assay [7] was determined as 0%; in [8], 40%; with Radish [9], 50%; with Radish [10], 50%; in the assay with Cucumis sativus [11], 30%; with Cucumis sativus [12], 30%. Also, the Activity with Aphis is 0%; in the assay on Tetranychus cinnabarinus it was 2.9%. In addition, the result (in the assay with Triticum aestivum [13]; with Echinochloa crus-galli [14]; in the assay on Sorghum bicolor [15]; in [16]; with Radish [18]; with Cucumis sativus [17]) was inactive.

For `CCSc1nnc(Cn2nnn(-c3ccc(Cl)cc3)c2=O)s1`, the inhibition at 100 µg/mL with Triticum aestivum [1] stood at 40%; in the assay with Triticum aestivum [2] it was 50%; with Echinochloa crus-galli [3], 70%; with Echinochloa crus-galli [4] it was 60%; with Sorghum bicolor [5], 60%; in the assay with Sorghum bicolor [6], 70%. The inhibition at 100 µg/mL in assay [7] is 60%; in assay [8], 60%; in the assay with Radish [9], 40%; in the assay on Radish [10], 50%; in the assay with Cucumis sativus [11] it was 30%; in the assay with Cucumis sativus [12], 0%. Also, the Activity in the assay on Aphis was 82.5%; in the assay on Tetranychus cinnabarinus it was 5.7%. Moreover, the outcome (in the assay with Triticum aestivum [13]; in the assay with Echinochloa crus-galli [14]; in the assay on Sorghum bicolor [15]; in assay [16]; in the assay with Radish [18]; in the assay on Cucumis sativus [17]) was inactive.

Take `COc1cccc(Cn2nnn(-c3ccc(Cl)cc3)c2=O)c1`: the inhibition at 100 µg/mL in the assay with Triticum aestivum [1], with Triticum aestivum [2], in the assay on Echinochloa crus-galli [3], with Echinochloa crus-galli [4], in the assay on Sorghum bicolor [5] and in the assay on Sorghum bicolor [6] was 0% in each case. In addition, the inhibition at 100 µg/mL (in assay [7]; in [8]; with Radish [9]; in the assay with Radish [10]; with Cucumis sativus [11]; in the assay on Cucumis sativus [12]) was 0% in each case. For the same compound, the figures for the Activity with Aphis and in the assay on Tetranychus cinnabarinus were 3.3% and 0%, respectively. In addition, the outcome (with Triticum aestivum [13]; in the assay with Echinochloa crus-galli [14]; in the assay on Sorghum bicolor [15]; in [16]; in the assay on Radish [18]; in the assay with Cucumis sativus [17]) was inactive.

In the assay on Tetranychus cinnabarinus, `CC(C)(C)c1ccc(CSc2cnn(C(C)(C)C)c(=O)c2Cl)cc1` [PYRIDABEN] returned an Activity of 100%.
